Measured values: ChEMBL document CHEMBL2401700, “Discovery of TD-8954, a clinical stage 5-HT(4) receptor agonist with gastrointestinal prokinetic properties” (Bioorg Med Chem Lett, 2013)

Columns and labels:
[1] = target: T1, 5-hydroxytryptamine receptor 3A (Homo sapiens, UniProt P46098); experiment: Binding affinity to human recombinant 5HT3 receptor
T1 sequence (P46098 whole entry): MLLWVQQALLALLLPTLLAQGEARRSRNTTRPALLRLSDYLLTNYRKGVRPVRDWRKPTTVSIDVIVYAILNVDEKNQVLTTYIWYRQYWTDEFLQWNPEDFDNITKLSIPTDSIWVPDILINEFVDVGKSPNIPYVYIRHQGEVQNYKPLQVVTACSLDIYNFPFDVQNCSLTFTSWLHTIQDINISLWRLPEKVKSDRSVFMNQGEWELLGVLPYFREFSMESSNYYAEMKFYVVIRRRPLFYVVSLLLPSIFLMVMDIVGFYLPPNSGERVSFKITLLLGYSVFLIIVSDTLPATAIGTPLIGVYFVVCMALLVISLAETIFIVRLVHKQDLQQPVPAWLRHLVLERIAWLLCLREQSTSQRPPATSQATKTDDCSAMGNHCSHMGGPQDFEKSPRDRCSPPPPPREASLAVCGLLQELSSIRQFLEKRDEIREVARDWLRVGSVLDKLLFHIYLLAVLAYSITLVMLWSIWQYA

Rattus norvegicus = experiment: Agonist activity at 5HT4 receptor in ID dosed rat assessed as dose required to cause esophageal relaxation of 0.1 mm; assay type: functional
In short: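 Anesthetized rats dosed intraduodenally over about 0.01–10 mg/kg. Esophageal relaxation was tracked by digital sonomicrometry as the change in inter-crystal distance (mm), n = 4–6. An ED50 was derived from the dose–response, and the dose giving a 0.1 mm relaxation response was calculated.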

[2] = target: T2, 5-hydroxytryptamine receptor 7 (Homo sapiens, UniProt P34969); experiment: Binding affinity to human serotonin 5-HT7 receptor
[3] = target: T3, 5-hydroxytryptamine receptor 1A (Homo sapiens, UniProt P08908); experiment: Binding affinity to human serotonin 5-HT1A receptor
T3 sequence (P08908 whole entry): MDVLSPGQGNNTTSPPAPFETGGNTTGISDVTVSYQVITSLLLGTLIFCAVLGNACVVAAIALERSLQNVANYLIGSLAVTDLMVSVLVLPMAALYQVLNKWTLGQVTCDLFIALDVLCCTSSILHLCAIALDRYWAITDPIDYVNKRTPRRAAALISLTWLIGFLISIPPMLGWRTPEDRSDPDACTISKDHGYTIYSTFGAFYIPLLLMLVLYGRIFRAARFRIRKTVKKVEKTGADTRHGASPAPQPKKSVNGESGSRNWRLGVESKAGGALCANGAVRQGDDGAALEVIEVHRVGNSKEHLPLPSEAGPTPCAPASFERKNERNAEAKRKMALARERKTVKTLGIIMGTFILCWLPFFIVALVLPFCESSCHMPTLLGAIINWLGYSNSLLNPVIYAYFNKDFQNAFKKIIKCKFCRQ

[4] = target: T4, 5-hydroxytryptamine receptor 4 (Homo sapiens, UniProt Q13639); experiment: Agonist activity at human recombinant 5HT4 receptor assessed as cAMP accumulation relative to 5-HT; assay type: functional
In short: (§1)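 cAMP accumulation in cells expressing human recombinant 5-HT4 receptor, reported as pEC50 with intrinsic activity as % of the maximum response achieved by 5-HT.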

[5] = target: T1, 5-hydroxytryptamine receptor 3A; experiment: Binding affinity to serotonin 5-HT3 receptor (unknown origin)
[6] = Half life in rat liver micrososmes; assay type: ADME, Microsome; details: liver microsomes
[7] = target: T4, 5-hydroxytryptamine receptor 4; experiment: Binding affinity to human recombinant 5HT4 receptor
[8] = target: T4, 5-hydroxytryptamine receptor 4; experiment: Agonist activity at human recombinant 5HT4 receptor assessed as cAMP accumulation; assay type: functional; in short: as §1
[9] = Permeability across human Caco2 cells; assay type: ADME, cell-based; details: Caco-2, read-out: Kp
hERG (KCNH2) = hERG (KCNH2) (Homo sapiens, UniProt Q12809); experiment: Inhibition of human ERG channel at 3 uM
[10] = Cardiotoxicity in dog coronary artery assessed as coronary artery constriction; assay type: toxicity, tissue-based, Canis lupus familiaris
[11] = target: 5-hydroxytryptamine receptor 1D (Homo sapiens, UniProt P28221); experiment: Binding affinity to serotonin 5-HT1D receptor (unknown origin)
[12] = target: 5-hydroxytryptamine receptor 2A (Homo sapiens, UniProt P28223); experiment: Binding affinity to serotonin 5-HT2A receptor (unknown origin)
[13] = target: T5, 5-hydroxytryptamine receptor 2C (Homo sapiens, UniProt P28335); experiment: Binding affinity to serotonin 5-HT2C receptor (unknown origin)
T5 sequence (P28335 whole entry): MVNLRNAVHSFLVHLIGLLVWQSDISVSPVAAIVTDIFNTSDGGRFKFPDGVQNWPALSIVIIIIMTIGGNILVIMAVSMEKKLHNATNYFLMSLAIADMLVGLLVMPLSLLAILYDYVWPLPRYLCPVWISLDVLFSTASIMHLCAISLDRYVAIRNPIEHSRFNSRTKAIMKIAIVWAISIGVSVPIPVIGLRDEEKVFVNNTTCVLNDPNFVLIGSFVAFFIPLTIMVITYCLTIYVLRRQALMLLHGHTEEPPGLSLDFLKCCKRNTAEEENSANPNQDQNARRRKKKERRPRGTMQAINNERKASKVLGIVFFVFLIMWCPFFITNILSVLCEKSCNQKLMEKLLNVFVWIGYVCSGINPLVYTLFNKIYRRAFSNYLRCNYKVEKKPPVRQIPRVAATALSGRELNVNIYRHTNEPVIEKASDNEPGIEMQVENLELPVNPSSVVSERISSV

[14] = target: T2, 5-hydroxytryptamine receptor 7; experiment: Binding affinity to serotonin 5-HT7 receptor (unknown origin)
[15] = target: 5-hydroxytryptamine receptor 2B (Homo sapiens, UniProt P41595); experiment: Binding affinity to serotonin 5-HT2B receptor (unknown origin)
5-hydroxytryptamine receptor 2B, sequence (P41595 whole entry): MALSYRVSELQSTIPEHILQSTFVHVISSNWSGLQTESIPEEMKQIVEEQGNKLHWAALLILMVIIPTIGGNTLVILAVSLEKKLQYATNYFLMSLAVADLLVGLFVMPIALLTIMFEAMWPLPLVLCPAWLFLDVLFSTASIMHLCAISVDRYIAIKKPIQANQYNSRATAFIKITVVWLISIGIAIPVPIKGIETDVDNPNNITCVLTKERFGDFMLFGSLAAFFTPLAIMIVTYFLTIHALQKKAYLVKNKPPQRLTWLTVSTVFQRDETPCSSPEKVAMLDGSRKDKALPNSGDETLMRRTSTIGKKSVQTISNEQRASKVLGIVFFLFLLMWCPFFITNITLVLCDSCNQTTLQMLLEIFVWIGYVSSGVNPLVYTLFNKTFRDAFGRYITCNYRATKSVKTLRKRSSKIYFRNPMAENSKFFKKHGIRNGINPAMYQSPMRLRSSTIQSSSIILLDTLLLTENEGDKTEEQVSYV

T4 sequence (Q13639 whole entry): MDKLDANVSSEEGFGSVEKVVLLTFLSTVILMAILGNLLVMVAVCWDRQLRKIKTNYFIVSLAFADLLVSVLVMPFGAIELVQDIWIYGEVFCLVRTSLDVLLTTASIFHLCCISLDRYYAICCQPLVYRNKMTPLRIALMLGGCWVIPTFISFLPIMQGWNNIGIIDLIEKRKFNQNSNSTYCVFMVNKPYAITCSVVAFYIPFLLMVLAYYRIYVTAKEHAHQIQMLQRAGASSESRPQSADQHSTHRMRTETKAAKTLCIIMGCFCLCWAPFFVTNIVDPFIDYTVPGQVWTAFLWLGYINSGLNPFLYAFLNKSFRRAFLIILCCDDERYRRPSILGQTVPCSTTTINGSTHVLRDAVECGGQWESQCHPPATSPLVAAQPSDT
hERG (KCNH2), sequence (Q12809 whole entry): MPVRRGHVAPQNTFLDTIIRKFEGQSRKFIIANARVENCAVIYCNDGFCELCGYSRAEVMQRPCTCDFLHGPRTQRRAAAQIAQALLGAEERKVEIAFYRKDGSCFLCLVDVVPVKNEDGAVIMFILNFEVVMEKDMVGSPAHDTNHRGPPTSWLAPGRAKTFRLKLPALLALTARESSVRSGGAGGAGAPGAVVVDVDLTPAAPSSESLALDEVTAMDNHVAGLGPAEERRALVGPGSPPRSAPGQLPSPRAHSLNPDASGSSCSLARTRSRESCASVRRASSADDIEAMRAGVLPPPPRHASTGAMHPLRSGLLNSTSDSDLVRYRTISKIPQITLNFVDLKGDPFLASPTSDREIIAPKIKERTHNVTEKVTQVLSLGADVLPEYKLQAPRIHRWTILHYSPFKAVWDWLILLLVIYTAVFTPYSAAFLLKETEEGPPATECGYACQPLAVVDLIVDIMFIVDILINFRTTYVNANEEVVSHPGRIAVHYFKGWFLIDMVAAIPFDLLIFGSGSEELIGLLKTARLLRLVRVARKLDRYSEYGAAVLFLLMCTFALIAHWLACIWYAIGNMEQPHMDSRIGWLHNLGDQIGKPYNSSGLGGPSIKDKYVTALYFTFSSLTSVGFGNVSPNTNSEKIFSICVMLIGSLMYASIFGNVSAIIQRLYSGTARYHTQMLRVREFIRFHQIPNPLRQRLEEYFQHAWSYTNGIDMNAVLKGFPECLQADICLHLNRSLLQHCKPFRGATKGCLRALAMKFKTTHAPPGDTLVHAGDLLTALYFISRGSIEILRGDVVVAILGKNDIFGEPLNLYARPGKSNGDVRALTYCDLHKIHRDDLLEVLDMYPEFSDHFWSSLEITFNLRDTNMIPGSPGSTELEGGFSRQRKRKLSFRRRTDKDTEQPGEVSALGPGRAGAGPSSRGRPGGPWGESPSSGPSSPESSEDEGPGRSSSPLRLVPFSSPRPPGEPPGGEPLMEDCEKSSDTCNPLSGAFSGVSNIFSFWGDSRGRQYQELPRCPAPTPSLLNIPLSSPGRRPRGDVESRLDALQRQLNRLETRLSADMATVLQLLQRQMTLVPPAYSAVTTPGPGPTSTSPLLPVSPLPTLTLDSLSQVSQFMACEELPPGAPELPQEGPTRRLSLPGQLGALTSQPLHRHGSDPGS
T2 sequence (P34969 whole entry): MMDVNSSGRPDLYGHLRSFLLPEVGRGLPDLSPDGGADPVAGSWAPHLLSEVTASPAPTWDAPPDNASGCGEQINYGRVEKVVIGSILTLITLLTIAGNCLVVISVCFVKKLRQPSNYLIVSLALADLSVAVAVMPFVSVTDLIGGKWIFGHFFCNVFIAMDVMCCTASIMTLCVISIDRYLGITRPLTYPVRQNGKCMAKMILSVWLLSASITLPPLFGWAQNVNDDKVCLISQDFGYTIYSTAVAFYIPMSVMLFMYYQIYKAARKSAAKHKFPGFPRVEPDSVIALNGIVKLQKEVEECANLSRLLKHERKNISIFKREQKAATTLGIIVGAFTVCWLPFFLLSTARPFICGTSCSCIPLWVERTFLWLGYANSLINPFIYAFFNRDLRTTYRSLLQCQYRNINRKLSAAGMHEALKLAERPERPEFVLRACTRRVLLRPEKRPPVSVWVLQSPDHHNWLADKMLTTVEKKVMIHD
5-hydroxytryptamine receptor 1D, sequence (P28221 whole entry): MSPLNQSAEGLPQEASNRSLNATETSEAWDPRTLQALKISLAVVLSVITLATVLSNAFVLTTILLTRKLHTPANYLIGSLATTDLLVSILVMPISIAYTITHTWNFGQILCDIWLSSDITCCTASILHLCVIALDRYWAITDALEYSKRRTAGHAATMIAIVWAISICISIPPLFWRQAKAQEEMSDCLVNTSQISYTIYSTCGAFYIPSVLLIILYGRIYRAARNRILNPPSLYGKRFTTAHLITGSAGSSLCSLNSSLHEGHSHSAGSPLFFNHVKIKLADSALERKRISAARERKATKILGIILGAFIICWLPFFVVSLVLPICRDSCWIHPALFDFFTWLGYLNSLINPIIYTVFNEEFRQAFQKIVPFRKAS
5-hydroxytryptamine receptor 2A, sequence (P28223 whole entry): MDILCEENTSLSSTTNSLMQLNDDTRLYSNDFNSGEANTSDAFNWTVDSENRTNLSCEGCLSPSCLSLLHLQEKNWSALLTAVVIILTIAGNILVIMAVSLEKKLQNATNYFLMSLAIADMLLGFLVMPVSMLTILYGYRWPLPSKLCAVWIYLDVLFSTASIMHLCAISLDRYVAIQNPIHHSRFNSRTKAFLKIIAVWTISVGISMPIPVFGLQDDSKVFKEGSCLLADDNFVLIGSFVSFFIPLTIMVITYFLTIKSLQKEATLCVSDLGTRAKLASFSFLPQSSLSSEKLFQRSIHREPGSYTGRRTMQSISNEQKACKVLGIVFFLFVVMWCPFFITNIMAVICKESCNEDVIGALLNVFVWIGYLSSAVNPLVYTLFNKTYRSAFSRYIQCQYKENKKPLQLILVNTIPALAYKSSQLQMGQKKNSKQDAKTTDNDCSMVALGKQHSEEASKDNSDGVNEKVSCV

Molecule `COc1cc(N)c(Cl)cc1C(=O)NC1CCN(CCCOc2ccc(F)cc2)CC1OC` (racemic) [CISAPRIDE] has a Ki [1] of 2000 nM, an Activity (Rattus norvegicus) of 2.66 mg/kg and a Ki [2] of 1000 nM. It also gave a Ki [3] of 794 nM, an Intrinsic activity [4] of 71% and a Ki [5] of 2000 nM. The half-life [6] was 0.783 h.
Work on `CS(=O)(=O)N1CCN(CC(O)CN2CCC(CNC(=O)c3cccc4nc[nH]c34)CC2)CC1` (stereo not given) yielded a Ki [1] of 50100 nM, a Ki [7] of 6.31 nM and an EC50 [8] of 10 nM.
With `COC(=O)N(C)CC(O)CN1CCC(CNC(=O)c2cccc3nc(C(C)C)[nH]c23)CC1` (stereo not given) the Ki [1] was 50100 nM, the Ki [7] was 3.98 nM and the Papp [9] was 2 ×10⁻⁶ cm/s. For the same molecule, the half-life [6] was 1.32 h and the EC50 [8] was 2 nM.
For `CC(C)(C)c1nc2cccc(C(=O)NCC3CCN(CC(O)CN4CCN(S(C)(=O)=O)CC4)CC3)c2[nH]1` (stereo not given), the Ki [1] was 39800 nM, the Ki [7] was 12.6 nM and the Papp [9] was 0.5 ×10⁻⁶ cm/s. For the same molecule, the half-life [6] was over 1.5 h and the EC50 [8] was 3.16 nM.
For `CC(C)c1nc2c(C(=O)NCC3CCN(CC(O)CN4CCN(S(C)(=O)=O)CC4)CC3)cc(Cl)cc2[nH]1` (stereo not given), the Ki [1] was 1260 nM, the Ki [7] was 0.316 nM and the Intrinsic activity [4] was 0%.
With `CC(C)(C)c1nc2c(C(=O)NCC3CCN(CC(O)CN4CCN(S(C)(=O)=O)CC4)CC3)cccc2[nH]1` (stereo not given) the Intrinsic activity [4] was 94%.
With `CC(=O)N1CCC(CN2CCC(CNC(=O)c3cccc4[nH]c(C(C)C)nc34)CC2)CC1` the Ki [1] was 100000 nM, the Ki [7] was 1 nM and the Intrinsic activity [4] was 87%. The Papp [9] was 6 ×10⁻⁶ cm/s, the inhibition at 3 µM (hERG (KCNH2)) was 22% and the half-life [6] was over 1.5 h. The EC50 [8] was 1.58 nM.
For `CC(F)(F)c1nc2cccc(C(=O)NCC3CCN(CC(O)CN4CCN(S(C)(=O)=O)CC4)CC3)c2[nH]1` (stereo not given), the Ki [1] was 7940 nM, the Ki [7] was 2 nM and the EC50 [8] was 0.794 nM.
For `CC(C)c1nc2c(C(=O)NCC3CCN(CC(O)CN4CCN(S(C)(=O)=O)CC4)CC3)cccc2[nH]1` (stereo not given), the Ki [1] was 79400 nM, the Ki [7] was 0.501 nM and the Intrinsic activity [4] was 61%. The Papp [9] was 0.2 ×10⁻⁶ cm/s, the inhibition at 3 µM (hERG (KCNH2)) was 5% and the half-life [6] was over 1.5 h. For the same molecule, the EC50 [8] was 0.631 nM.
Molecule `CC(F)(F)c1nc2c(C(=O)NCC3CCN(CC(O)CN4CCN(S(C)(=O)=O)CC4)CC3)cccc2[nH]1` (stereo not given) has an Intrinsic activity [4] of 59%.
`CS(=O)(=O)N1CCN(CC(O)CN2CCC(CNC(=O)c3cccc4[nH]c(C5CC5)nc34)CC2)CC1` (stereo not given) gave a Ki [1] of 50100 nM, a Ki [7] of 0.501 nM and an Intrinsic activity [4] of 64%. It also gave a Papp [9] of 2.1 ×10⁻⁶ cm/s, a half-life [6] of over 1.5 h and an EC50 [8] of 0.631 nM.
For `CCc1nc2c(C(=O)NCC3CCN(CC(O)CN4CCN(S(C)(=O)=O)CC4)CC3)cccc2[nH]1` (stereo not given), the Ki [1] was 79400 nM, the Ki [7] was 0.501 nM and the Intrinsic activity [4] was 22%. The EC50 [8] was 1 nM.
In the case of `CS(=O)(=O)N1CCN(CC(O)CN2CCC(CNC(=O)c3cccc4[nH]c(-c5ccccc5)nc34)CC2)CC1` (stereo not given), the Ki [1] is reported as 15800 nM, the Ki [7] is reported as 1.26 nM and the Intrinsic activity [4] is reported as 41%. It also gave an EC50 [8] of 1.58 nM.
Work on `CC(=O)N(C)CC(O)CN1CCC(CNC(=O)c2cccc3[nH]c(C(C)C)nc23)CC1` (stereo not given) yielded an Intrinsic activity [4] of 64%.
For `CC(=O)N(C)CC(O)CN1CCC(CNC(=O)c2cccc3nc(C(C)C)[nH]c23)CC1` (stereo not given), the Ki [1] was 63100 nM, the Ki [7] was 3.98 nM and the half-life [6] was over 1.5 h. For the same molecule, the EC50 [8] was 1.58 nM.
In the case of `CC(C)c1nc2c(C(=O)NCC3CCN(CCN4CCN(S(C)(=O)=O)CC4)CC3)cccc2[nH]1`, the Ki [1] is reported as 100000 nM, the Ki [7] is reported as 0.794 nM and the Intrinsic activity [4] is reported as 64%. For the same molecule, the Papp [9] was 4 ×10⁻⁶ cm/s, the half-life [6] was over 1.5 h and the EC50 [8] was 0.794 nM.
Work on `CS(=O)(=O)N1CCN(CC(O)CN2CCC(NC(=O)c3cccc4[nH]cnc34)CC2)CC1` (stereo not given) yielded a Ki [1] of 63100 nM, a Ki [7] of 251 nM and an Intrinsic activity [4] of 7%. For the same molecule, the EC50 [8] was 631 nM.
With `CCCCCNC(=N)N/N=C/c1c[nH]c2ccc(OC)cc12` [TEGASEROD] the Ki [1] was 2510 nM, the Activity (Rattus norvegicus) was 2.43 mg/kg and the Activity [10] was “Toxic”. The Ki [11] was under 100 nM, the Ki [12] was under 100 nM and the Ki [13] was under 100 nM. For the same molecule, the Ki [14] was under 100 nM, the Ki [15] was under 2 nM and the half-life [6] was over 1.5 h.
`CC(C)c1nc2cccc(C(=O)NCC3CCN(CC(O)CN(C)S(C)(=O)=O)CC3)c2[nH]1` (stereo not given) showed a Ki [1] of 79400 nM, a Ki [7] of 1.26 nM and a Papp [9] of 1 ×10⁻⁶ cm/s. It also gave a half-life [6] of over 1.5 h and an EC50 [8] of 0.398 nM.
Molecule `CC(C)c1nc2c(C(=O)NCC3CCN(CC(O)CN(C)S(C)(=O)=O)CC3)cccc2[nH]1` (stereo not given) has an Intrinsic activity [4] of 83%.
With `CC(C)c1nc2c(C(=O)NCC3CCN(CC4CCN(S(C)(=O)=O)CC4)CC3)cccc2[nH]1` the Ki [1] was 100000 nM, the Ki [7] was 0.501 nM and the Intrinsic activity [4] was 63%. It also gave a Papp [9] of 5 ×10⁻⁶ cm/s, an inhibition at 3 µM (hERG (KCNH2)) of 8% and a half-life [6] of 1.47 h. The EC50 [8] was 1 nM.
Work on `COC(=O)N(C)CC(O)CN1CCC(CNC(=O)c2cccc3[nH]c(C(C)C)nc23)CC1` (stereo not given) yielded an Intrinsic activity [4] of 64%.
With `COC(=O)N1CCN(CCN2CCC(CNC(=O)c3cccc4[nH]c(C(C)C)nc34)CC2)CC1` the Ki [1] was 79400 nM, the Ki [7] was 1.58 nM and the Intrinsic activity [4] was 72%. For the same molecule, the Papp [9] was 9 ×10⁻⁶ cm/s, the half-life [6] was over 1.5 h and the EC50 [8] was 1.58 nM.
Molecule `CS(=O)(=O)N1CCN(CC(O)CN2[C@@H]3CC[C@H]2C[C@@H](NC(=O)c2cccc4[nH]cnc24)C3)CC1` (stereo not given in full) has an Intrinsic activity [4] of 54%.
In the case of `CS(=O)(=O)N1CCN(CC(O)CN2CCC(CNC(=O)c3cccc4[nH]cnc34)CC2)CC1` (stereo not given), the Intrinsic activity [4] is reported as 6%.
`CC(=O)N1CCN(CCN2CCC(CNC(=O)c3cccc4[nH]c(C(C)C)nc34)CC2)CC1` gave an Intrinsic activity [4] of 76%.
`CS(=O)(=O)N1CCN(CC(O)CN2[C@@H]3CC[C@H]2C[C@@H](NC(=O)c2cccc4nc[nH]c24)C3)CC1` (stereo not given in full) gave a Ki [1] of 20000 nM, a Ki [7] of 316 nM and an EC50 [8] of 251 nM.
`CC(=O)N1CCN(CCN2CCC(CNC(=O)c3cccc4nc(C(C)C)[nH]c34)CC2)CC1` gave a Ki [1] of 39800 nM, a Ki [7] of 5.01 nM and a half-life [6] of over 1.5 h. It also gave an EC50 [8] of 3.16 nM.
